What was measured:
[1] = test system: PC-3; test: Growth inhibition of human PC3 cells after 48 hrs by sulforhodamine B assay; type: functional; details: PC-3, 48 h
In short: (§1)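 Run in the NCI-DTP 60-cell-line screen. Cells were exposed for 48 h to at least five 10-fold dilutions (0.01 to 100 μM). Cell growth was estimated by sulforhodamine B protein staining. Percentage growth at each level was taken from absorbances at time zero (Tz), of the untreated control (C) and of treated cells (Ti), as [(Ti-Tz)/(C-Tz)]*100.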

[2] = test system: DU-145; test: Growth inhibition of human DU145 cells after 48 hrs by sulforhodamine B assay; type: functional; details: DU-145, 48 h; in short: as §1
[3] = test system: RPMI-8226; test: Growth inhibition of human RPMI8226 cells after 48 hrs by sulforhodamine B assay; type: functional; details: RPMI-8226, 48 h; in short: as §1
[4] = test system: Hs-578T; test: Growth inhibition of human Hs578T cells after 48 hrs by sulforhodamine B assay; type: functional; in short: as §1
[5] = test system: HOP-92; test: Growth inhibition of human HOP92 cells after 48 hrs by sulforhodamine B assay; type: functional; details: HOP-92, 48 h; in short: as §1
[6] = test system: U-251; test: Growth inhibition of human U251 cells after 48 hrs by sulforhodamine B assay; type: functional; details: U-251, 48 h; in short: as §1
[7] = molecular target: T1, 3-phosphoinositide-dependent protein kinase 1 (Homo sapiens, UniProt O15530); test: Inhibition of recombinant PDK1 using P2925 peptide as substrate by fluorescence polarization assay
T1 sequence (O15530 whole entry): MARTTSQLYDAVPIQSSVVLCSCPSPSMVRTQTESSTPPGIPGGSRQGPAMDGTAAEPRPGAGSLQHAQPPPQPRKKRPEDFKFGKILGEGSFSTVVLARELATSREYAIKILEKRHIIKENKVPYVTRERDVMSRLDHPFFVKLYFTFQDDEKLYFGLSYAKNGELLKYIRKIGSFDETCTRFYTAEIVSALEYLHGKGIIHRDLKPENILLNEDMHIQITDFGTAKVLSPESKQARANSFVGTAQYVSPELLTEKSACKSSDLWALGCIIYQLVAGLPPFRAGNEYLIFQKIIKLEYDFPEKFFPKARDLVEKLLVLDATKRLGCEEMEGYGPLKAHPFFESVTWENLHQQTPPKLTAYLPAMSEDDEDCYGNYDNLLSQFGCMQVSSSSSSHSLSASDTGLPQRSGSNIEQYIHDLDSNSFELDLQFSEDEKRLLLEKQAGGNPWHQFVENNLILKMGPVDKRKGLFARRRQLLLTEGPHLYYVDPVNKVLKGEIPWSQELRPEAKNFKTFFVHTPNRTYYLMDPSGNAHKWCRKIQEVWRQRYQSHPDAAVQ
In short: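 A fluorescence polarization kit assay. Recombinant PDK1 phosphorylates the substrate peptide with DMSO or inhibitor present. The phosphopeptide formed competes with a fluorescein-labeled phosphopeptide tracer for an anti-phosphothreonine antibody, and polarization is then read on a plate reader. A standard reference inhibitor was run alongside.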

[8] = test system: SF-295; test: Growth inhibition of human SF295 cells after 48 hrs by sulforhodamine B assay; type: functional; details: SF-295, 48 h; in short: as §1
[9] = test system: SF-268; test: Growth inhibition of human SF268 cells after 48 hrs by sulforhodamine B assay; type: functional; details: SF-268, 48 h; in short: as §1
[10] = test system: RXF 393; test: Growth inhibition of human RXF393 cells after 48 hrs by sulforhodamine B assay; type: functional; details: RXF 393, 48 h; in short: as §1
[11] = test system: OVCAR-3; test: Growth inhibition of human OVCAR3 cells after 48 hrs by sulforhodamine B assay; type: functional; details: OVCAR-3, 48 h; in short: as §1
[12] = test system: LOX IMVI; test: Growth inhibition of human LOXIMVI cells after 48 hrs by sulforhodamine B assay; type: functional; in short: as §1
[13] = test system: Hs-578T; test: Growth inhibition of human Hs578T cells at 10 uM after 48 hrs by sulforhodamine B assay; type: functional; details: read-out: GI
In short: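 A single-concentration NCI-DTP test at 10 μM, run two times. After 48 h exposure, growth was read by sulforhodamine B staining and expressed as percentage growth, [(Ti-Tz)/(C-Tz)]*100, against time-zero and untreated-control absorbances. Growth inhibition is reported as 100 minus percentage growth.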

[14] = test system: KM12; test: Growth inhibition of human KM12 cells after 48 hrs by sulforhodamine B assay; type: functional; details: KM12, 48 h; in short: as §1

- GI50 [1]: 6.02 µM
- GI50 [2]: 5.39 µM
- GI50 [3]: 3.54 µM
- GI50 [6]: 9.88 µM
- IC50 [7]: 0.2 µM
- GI50 [11]: 2.02 µM
SMILES: CCOC(=O)c1ccc(Nc2cc(C)nc(Nc3ccc(C(=O)OCC)cc3)n2)cc1
- GI50 [4]: < 10 µM
- GI50 [5]: 3.25 µM
- GI50 [8]: 8.64 µM
- GI50 [9]: 3.8 µM
- GI50 [10]: 5.05 µM
- GI50 [12]: 7.24 µM
- inhibition of growth at 10 µM [13]: 67%
- GI50 [14]: 3.62 µM

From ChEMBL document CHEMBL1949528, “New inhibitor of 3-phosphoinositide dependent protein kinase-1 identified from virtual screening” (Bioorg Med Chem Lett, 2012)
